# From ChEMBL document CHEMBL4513216, “Probing the Open Global Health Chemical Diversity Library for Multistage-Active Starting Points for Next-Generation Antimalarials” (ACS Infect Dis, 2020)
# Experiment: Toxicity liver stage against HepG2, at 10uM
# Assay type: cell-based
# Set-up: test concentration 10 uM, cell line HepG2-A16-CD81EGFP
# Conditions: human, HepG2-A16-CD81EGFP cells; read-out: INHIBITION
# Summary of the method: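 Uninfected HepG2-A16-CD81EGFP cells, 3 × 10^3 per well, 1536-well, plated on prespotted compound at 10 μM final, parasite-free screening media added to match infected plates; puromycin 10 μM positive, DMSO 0.5% negative; run in parallel with 48 h PbLuc assay at 37 °C, 5% CO2; viability by CellTiter-Glo luminescence, normalized to controls.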
row,SMILES,cytotoxicity at 10 µM
1,c1cn(CCc2c[nH]cn2)c(-c2cc(CN3CCCC3)cs2)n1,-1.45%
2,Cc1ncsc1CCN(C)Cc1cc2n(n1)CCN(S(C)(=O)=O)C2,-12.8%
3,CN(Cc1ccc(Cl)s1)C(=O)NCc1nnc2n1CCC2,-5.36%
4,CCc1nc(NCC2CCCN(C(=O)C3CC3)C2)c2cnn(C)c2n1 (stereo not given),1.14%
5,CCC(=O)N1CCN(C(=O)c2ccc(COC)o2)[C@H]2CS(=O)(=O)C[C@H]21,-10.9%
6,CCN1CCC2(CN(C(C)=O)CC23CCN(CC2CC2)CC3)C1=O (stereo not given),3.94%
7,N[C@H]1CN(C(=O)c2ccc3[nH]c(=O)c(=O)[nH]c3c2)C[C@@H]1c1ccccc1,2.19%
8,NC(=O)c1cccc2nc([C@H]3CCN(Cc4ccccc4F)C3)[nH]c12,20.8%
9,Cc1c(CN2CCCCC2)c(O)n(CCO)c(=O)c1C#N,-1.64%
10,Cc1cc(C)nc(CN(C)C(=O)c2ccccc2C2CCNC2)c1 (stereo not given),1.64%
11,CCNC(=O)C1CCN(c2cc(-c3ccccc3)nc3cc(C)nn23)C1 (stereo not given),-2.97%
12,CCn1cc2c(n1)CN(Cc1ccc(F)cc1)CC2COCC1CC1 (stereo not given),-69%
13,CN1CCOC(CN(C(=O)CCCn2cccn2)c2nccs2)C1 (stereo not given),-22.7%
14,COCc1cccc(CNc2cnn(C(C)(C)C)c(=O)c2Cl)c1,59.2%
15,Fc1ccc(-c2cc(NCCC3CCOC3)n3nccc3n2)cc1 (stereo not given),2.8%
16,COCC1CCCN(C(=O)c2ccc(N(C)Cc3cnn(C)c3)nc2)C1 (stereo not given),-3.97%
17,Cc1nn(C)cc1CN1CCN(CC2(c3ccccc3)CC2)CC1,1.25%
18,c1ccc(CCN2CCN(C3CCOC4(CCOCC4)C3)CC2)nc1 (stereo not given),2.1%
19,CC(C)Cn1cc(C(=O)NC2CCS(=O)(=O)C2)c2ccccc2c1=O (stereo not given),0.724%
20,O=C(NCCc1cc(N2CCOCC2)nc(NC2CC2)n1)C1CC1,-0.995%
21,CC(C)c1nc(CN(C)C2CCCN(c3cccnn3)C2)no1 (stereo not given),-9.92%
22,CCCN(Cc1cnc2ccccc2n1)Cc1ccccc1OC,-40.1%

row,SMILES,cytotoxicity at 10 µM
1,Cc1noc(C)c1CN1CCC2(CC1)CN(c1ccccn1)CCO2,-3%
2,Cc1cc(Oc2ccc(NC(=O)C3CC3)cc2)cc(C2CCNCC2)n1,-6.18%
3,Cc1cnn(C2CCCN(C(=O)c3ccc(N4CCCC4)nn3)C2)c1 (stereo not given),-2.38%
4,Cc1nn(C)c(N2CCOCC2)c1CNC1CCOc2ccccc21 (stereo not given),-7.44%
5,CC(=O)N1CCN(C(=O)CN2CCCC2c2c(C)nn(C)c2C)CC1 (stereo not given),6.34%
6,Cn1ccnc1CN1CCC2(CC1)CCN(Cc1ccoc1)C2,-6.08%
7,CCOc1cccc(COC(=O)c2ccc(Cl)cn2)n1,-3.44%
8,C1CCC(NCCN2CCOCC2)C1,-145%
9,FC(F)(F)C1CCCn2c(CNCc3ccsc3)nnc21 (stereo not given),16.5%
10,O=C(c1nn[nH]c1Nc1ccc(Cl)cc1)N1CCSCC1,4.67%
11,CC(C)(C)n1ncc2c1NC(=O)CC2c1ccsc1 (stereo not given),20.4%
12,CC1CCCN(CCNC(=O)c2ccn(-c3cccc(F)c3)n2)C1 (stereo not given),-3.25%
13,Cc1ccc2c(c1)C1(CCNCC1)CC2NC(C)C (stereo not given),-9.73%
14,CN(C)CCNC(=O)c1cc2n(n1)CCN(C(=O)c1ccco1)C2,2.52%
15,Cc1nnc(NC(=O)NCc2ccc(N3CCOCC3)nc2)s1,-6.21%
16,Cc1ccccc1OCC1CCCN(c2cc(N)nc(N)n2)C1 (stereo not given),29%
17,CC(=O)Nc1nc2c(s1)C(C)(C)Nc1ccccc1S2,-7.08%
18,Cc1noc(C)c1CN1CC[C@H]2OCC[C@@H](C(=O)N3CCCO3)[C@@H]2C1,-8.25%
19,CN(C)CCCN(C)C1CCN(c2cccc(-c3cscn3)c2)CC1,-5%
20,OC[C@H]1CN2CCN(c3ccccn3)C[C@@H]2[C@@H]1c1ccccc1,-0.0603%
21,COc1cccc(N2CCN(CC(O)c3ccc(C)cc3)CC2)c1 (stereo not given),-11.6%
22,O=C1NCC2(CCN(C(=O)c3ccc4c(c3)CCCO4)CC2)O1,-5.8%

row,SMILES,cytotoxicity at 10 µM
1,CC(C)Nc1ccc(-c2ccnc3c2ccn3C)nn1,-7.94%
2,CNC(=O)CCc1cc(C)nc(C2CCCN2)c1 (stereo not given),-8.49%
3,COCC(=O)NCCSCCOc1cccc(Br)c1,-9.2%
4,COc1ccc(-c2nnc([C@H]3CCN(C4CCC4)C3)o2)cc1,-8.1%
5,Cc1noc(C)c1CCC(=O)Nc1ccn(C)n1,-2.4%
6,CN(C)C1CCC2(CCN(Cc3cccnc3)CC2)c2ccccc21 (stereo not given),3.15%
7,COc1ccc(C[C@H]2CN(C(=O)c3ccncc3)CC[C@@H]2OC)cc1,5.75%
8,Cc1csc(-c2cccc(NC(=O)N3CCOCC3)c2)n1,-6.35%
9,O=C(Cc1ccccn1)N1CCN2C[C@H](OCCN3CCCC3)C[C@H]2C1,-77.2%
10,O=C(c1ccccn1)N1CCC2(CNS(=O)(=O)c3cnccc3O2)C1 (stereo not given),14.5%
11,O=C(NCc1cccnc1)C1=NN(c2ccccc2)C(=O)CN1,12.3%
12,Cn1cc(CNCCNc2ncc(Cl)cc2Cl)cn1,-6.42%
13,O=S1(=O)[C@@H](c2ccccc2)[C@H](CO)CN1C1CC1,-4.83%
14,Cc1cccnc1CN1CCN(Cc2ccc(-c3cc[nH]n3)o2)CC1,-3.57%
15,O=C(c1cccc(Cl)c1)N1CCCC2(CCCNC2)C1 (stereo not given),-152%
16,NC(=O)C1CCN(C(=O)c2cc(S(=O)(=O)N3CCCC3)cs2)CC1,-43.9%
17,CS(=O)(=O)N1CC[C@H]2OCC[C@@]2(C(=O)NCC2CC2)C1,-98.2%
18,COc1ccc(CNC(C)Cn2cccn2)cc1F (stereo not given),-0.544%
19,CC(C)OCc1ccccc1CNC(=O)C(C)S(=O)(=O)C(C)C (stereo not given),-3.92%
20,CCn1cnnc1CCNc1nc(C)cc(C)c1C#N,2.56%
21,CN(C)CCN1CC(C(=O)N2CCC(c3cccc(O)c3)CC2)CC1=O (stereo not given),0.0902%
22,Cc1cc(C(=O)NCCN2CCCCC2)nn1C(C)(C)C,-3%

row,SMILES,cytotoxicity at 10 µM
1,c1ccc(CCN2CCOC(Cn3cccn3)C2)nc1 (stereo not given),-4.48%
2,CCn1cnnc1CNC(=O)NCC(c1cccs1)N1CCCC1 (stereo not given),-7.72%
3,O=C(NCCc1ccn(-c2ccc(F)cc2)n1)C1CCCO1 (stereo not given),-0.198%
4,COc1cccc(CNCC2(COc3cccnc3)C[C@@H](O)[C@@H](O)C2)c1 (stereo not given in full),-5.57%
5,Cc1cc(C)nc(N2CCC(C(=O)Nc3n[nH]c(C(C)C)n3)CC2)n1,4.07%
6,Cc1nc(CN2CCOCC2c2[nH]ncc2C)cs1 (stereo not given),2.15%
7,Cc1nc(NC2CCN(C(=O)C3CC3)CC2)c2cnn(C)c2n1,-2.13%
8,CN(C)CC(=O)N1CCC2(CCN(Cc3ccccn3)C2=O)C1 (stereo not given),1.23%
9,CCc1c(C)sc2c1c(N)nc(=O)n2CCCN(C)C,2.06%
10,COc1cn(-c2ccccc2)nc1C(=O)NCCN1CCCC(C)C1 (stereo not given),2.12%
11,COCCN(C)C(=O)c1nc2c(s1)CCCN2S(C)(=O)=O,-143%
12,Cc1cccc(CN2C[C@@H]3CN(C(=O)c4cnccn4)C[C@@H]3C2=O)c1,2.43%
13,CCSc1ncc(CN2CCN(c3ncc(C)c(N)n3)CC2)cn1,-4.65%
14,COc1ccc(CN2C[C@@H]3C[C@H](C(=O)Nc4cccnc4)[C@H](C2)O3)cc1,-72.4%
15,Cc1ccc2nnc(C(=O)NCCCn3cccn3)nc2c1,-7.93%
16,O=S(=O)(c1ccc(F)cc1)N1CCCC1c1cc[nH]n1 (stereo not given),-5.94%
17,Cc1cccc(N2CC3(CCN(Cc4nccn4C)C3)CC2=O)c1 (stereo not given),-78.6%
18,Clc1cccc(CNc2cnn(CCN3CCCCC3)c2)c1,0.889%
19,Cc1cc(C)n(C2CN(Cc3ccc(C(=O)N4CCCC4)cc3)C2)n1,1.89%
20,C1CCC(CNC2CCCN(Cc3noc(C4CC4)n3)C2)C1 (stereo not given),-2.34%
21,Cc1noc(CCCNC(=O)N2CCc3ccccc3C2CO)n1 (stereo not given),8.69%
22,O=C1NCC(C(=O)Nc2ccc(=O)n(Cc3ccccc3Cl)c2)N1 (stereo not given),-1.73%

row,SMILES,cytotoxicity at 10 µM
1,COCCN1CCC2(CC1)CC(OCC1CC1)c1ccc(C)cc12 (stereo not given),15.5%
2,CC(C)(O)CN1CCN(C(=O)c2sccc2C2CC2)CC1,5.37%
3,CC(=O)C1(c2ccccc2)CCN(C(=O)CC2CNCCO2)CC1 (stereo not given),-4.46%
4,CC(=O)N(C/C=C/c1ccccc1)CCO,4.64%
5,CCc1[nH]ncc1C(=O)N1CCCN(Cc2cnn(C(C)C)c2)CC1,-12%
6,CC(C)(CO)Nc1c(NCc2ccccn2)c(=O)c1=O,0.122%
7,Cc1cc(C)n(CC2CCCCN2Cc2cscn2)n1 (stereo not given),1.78%
8,Cc1cc(=O)c2cc(F)ccc2n1CC(=O)O,0.753%
9,Cc1ccc(NC2CCN(C(=O)COc3cccnc3)CC2)nn1,1.3%
10,O=S(=O)(CCO)Cc1ccc(OC(F)F)cc1,-2.88%
11,Cc1ccc2nc(CN(Cc3ccc(C#N)cc3)C(C)C)cc(=O)n2c1,21.1%
12,CCOc1ncccc1CNC(=O)NC1CCOc2ccccc21 (stereo not given),-9.65%
13,Cc1nc(COCc2nc3c(o2)CN(C(=O)c2ccc[nH]2)C3)cs1,0.657%
14,CCC(=O)NC1CCCN(c2cncc(OCc3ccccc3)n2)C1 (stereo not given),-2.08%
15,CN(C)c1nccc(N2CCO[C@H]3CN(CC4CCOCC4)C[C@H]32)n1,-7.21%
16,c1cncc(-c2noc(CNC3CCCN(c4cccnn4)C3)n2)c1 (stereo not given),3.26%
17,O=C(c1ccsc1)N1CCO[C@@H]2CN(Cc3cccs3)C[C@@H]2C1,-133%
18,CCCN1CCN(Cc2cccc(OC(C)C)c2)[C@H]2CS(=O)(=O)C[C@H]21,4.77%
19,Cc1ccc(C(=O)NCc2cccnc2N(C)C)o1,-6.86%
20,CN1CCN(C(=O)CC2CCN(CCc3ccccn3)CC2)CC1,-2.89%
21,COCCNC(=O)Cn1cc(NC(=O)c2cccc(Cl)c2Cl)cn1,-7.04%
22,O=C(CCNc1ncccn1)Nc1cc(C(F)(F)F)c[nH]c1=O,-6.45%
